From ChEMBL document CHEMBL4680253, “Hybrids of MEK inhibitor and NO donor as multitarget antitumor drugs” (Eur J Med Chem, 2020)
Activity calls are given as the source filed them. The rule behind the calls is not given here.

Key:
MDA-MB-231 [1] = assay: Induction of apoptosis in human MDA-MB-231 cells assessed as necrotic cells at 1 uM incubated for 24 hrs by AnnexinV-FITC and propidium iodide staining based flow cytometry (reference value: 1.084%); type: functional
MDA-MB-231 [2] = assay: Induction of apoptosis in human MDA-MB-231 cells assessed as late apoptotic cells at 10 uM incubated for 24 hrs by AnnexinV-FITC and propidium iodide staining based flow cytometry (reference value: 3.54%); type: functional
[3] = target: T1, Dual specificity mitogen-activated protein kinase kinase; MEK1/2 (Homo sapiens) (UniProt P36507+Q02750); assay: Inhibition of MEK in human MDA-MB-231 cells assessed as reduction in MEK phosphorylation at 10 uM incubated for 2 hrs by Western blot analysis; type: cell-based
T1 sequence (P36507 whole entry, looked up): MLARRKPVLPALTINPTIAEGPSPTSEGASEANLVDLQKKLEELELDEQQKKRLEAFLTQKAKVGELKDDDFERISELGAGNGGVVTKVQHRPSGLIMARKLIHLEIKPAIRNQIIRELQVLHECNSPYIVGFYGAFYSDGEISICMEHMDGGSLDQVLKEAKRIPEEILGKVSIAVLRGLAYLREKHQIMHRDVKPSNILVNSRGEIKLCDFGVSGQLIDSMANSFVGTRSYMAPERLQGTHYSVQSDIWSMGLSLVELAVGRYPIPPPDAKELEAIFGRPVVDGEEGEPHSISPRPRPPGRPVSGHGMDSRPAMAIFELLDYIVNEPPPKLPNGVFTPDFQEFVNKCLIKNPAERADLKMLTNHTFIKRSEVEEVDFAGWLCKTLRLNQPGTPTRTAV
T1 sequence (Q02750 whole entry, looked up): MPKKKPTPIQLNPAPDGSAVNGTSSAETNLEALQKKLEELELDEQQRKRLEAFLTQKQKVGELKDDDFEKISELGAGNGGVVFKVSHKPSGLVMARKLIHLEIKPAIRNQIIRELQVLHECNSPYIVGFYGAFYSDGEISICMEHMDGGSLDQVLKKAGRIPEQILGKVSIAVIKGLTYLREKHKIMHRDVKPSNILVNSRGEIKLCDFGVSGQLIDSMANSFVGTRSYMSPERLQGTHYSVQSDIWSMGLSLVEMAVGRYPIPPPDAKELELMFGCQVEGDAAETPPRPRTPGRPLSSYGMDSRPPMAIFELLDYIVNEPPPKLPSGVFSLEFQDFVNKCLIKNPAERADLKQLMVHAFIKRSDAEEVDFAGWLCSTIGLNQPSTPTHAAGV
Procedure, shortened: (§1)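 MDA-MB-231 in RPMI-1640 with 10% FBS. Dose series at 1, 3 and 10 µM for 2 h or 24 h; time course at 1 µM or 10 µM over several time points. RIPA lysates with protease/phosphatase inhibitors, equal protein on 4-20% SDS-PAGE, PVDF transfer, 5% milk block. Probed overnight at 4 °C for pMEK, MEK, pERK and ERK, then HRP secondary.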

MDA-MB-231 [4] = assay: Induction of apoptosis in human MDA-MB-231 cells assessed as early apoptotic cells at 1 uM incubated for 24 hrs by AnnexinV-FITC and propidium iodide staining based flow cytometry (reference value: 4.4%); type: functional
MDA-MB-231 [5] = assay: Induction of apoptosis in human MDA-MB-231 cells assessed as viable cells at 10 uM incubated for 24 hrs by AnnexinV-FITC and propidium iodide staining based flow cytometry (reference value: 90.962%); type: functional; conditions: read-out: Activity
[6] = target: T1, Dual specificity mitogen-activated protein kinase kinase; MEK1/2 (Homo sapiens); assay: Inhibition of MEK in human A549 cells assessed as reduction in MEK phosphorylation incubated for 2 hrs by Western blot analysis; type: cell-based; conditions: dose 1-10 µM
Procedure, shortened: (§2)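 A549 cells in RPMI-1640 with 10% FBS, treated 2 h. Cells lysed in RIPA with protease/phosphatase inhibitors on ice for 20 min. Equal protein run on 4-20% SDS-PAGE and blotted to PVDF. Membranes blocked in 5% milk, then probed overnight at 4 °C with rabbit mAbs to pMEK, MEK, pERK and ERK, followed by HRP secondary. GAPDH used as loading control.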

[7] = target: T1, Dual specificity mitogen-activated protein kinase kinase; MEK1/2 (Homo sapiens); assay: Inhibition of MEK in human A549 cells assessed as reduction in MEK phosphorylation at 10 uM incubated for 2 hrs by Western blot analysis; type: cell-based; procedure, shortened: as §2
MDA-MB-231 [8] = assay: Induction of apoptosis in human MDA-MB-231 cells assessed as viable cells at 1 uM incubated for 24 hrs by AnnexinV-FITC and propidium iodide staining based flow cytometry (reference value: 90.962%); type: functional; conditions: read-out: Activity
MDA-MB-231 [9] = assay: Antiproliferative activity against human MDA-MB-231 cells harboring KRAS G13D/BRAF G464V mutant assessed as inhibition of cell viability after 96 hrs by Celltiter-Glo assay; type: functional, cell-based; conditions: MDA-MB-231, 96 h
[10] = target: T1, Dual specificity mitogen-activated protein kinase kinase; MEK1/2 (Homo sapiens); assay: Inhibition of MEK in human MDA-MB-231 cells assessed as reduction in MEK phosphorylation at 1 to 10 uM incubated for 24 hrs by Western blot analysis; type: cell-based; conditions: dose 1-10 µM; procedure, shortened: as §1
[11] = target: T1, Dual specificity mitogen-activated protein kinase kinase; MEK1/2 (Homo sapiens); assay: Inhibition of MEK in human MDA-MB-231 cells assessed as reduction in MEK phosphorylation at 10 uM incubated for 4 hrs by Western blot analysis; type: cell-based; procedure, shortened: as §1
MDA-MB-231 [12] = assay: Induction of apoptosis in human MDA-MB-231 cells assessed as late apoptotic cells at 1 uM incubated for 24 hrs by AnnexinV-FITC and propidium iodide staining based flow cytometry (reference value: 3.54%); type: functional
HCT-116 = assay: Antiproliferative activity against human HCT116 cells harboring KRAS G13D mutant assessed as inhibition of cell viability after 96 hrs by Celltiter-Glo assay; type: functional, cell-based; conditions: HCT-116, 96 h
MDA-MB-231 [13] = assay: Induction of apoptosis in human MDA-MB-231 cells assessed as necrotic cells at 10 uM incubated for 24 hrs by AnnexinV-FITC and propidium iodide staining based flow cytometry (reference value: 1.084%); type: functional
A549 = assay: Antiproliferative activity against human A549 cells harboring KRAS G12S mutant assessed as inhibition of cell viability after 96 hrs by Celltiter-Glo assay; type: functional, cell-based; conditions: A549, 96 h
L02 = assay: Cytotoxicity against human HL7702 cells assessed as reduction in cell viability after 96 hrs by Celltiter-Glo assay; type: cell-based; conditions: L02, 96 h
Procedure, shortened: (§3)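 Cells kept at 37 °C in humidified 5% CO2 with 10% FBS; Vero in DMEM, HL7702 in RPMI-1640. Compounds added to plated cells and incubated 96 h at 37 °C. Viability read by CellTiter-Glo reagent added directly to the wells. IC50 fitted from the readings.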

[14] = target: T1, Dual specificity mitogen-activated protein kinase kinase; MEK1/2 (Homo sapiens); assay: Inhibition of MEK in human MDA-MB-231 cells assessed as reduction in ERK phosphorylation at 1 to 10 uM incubated for 24 hrs by Western blot analysis; type: cell-based; conditions: dose 1-10 µM; procedure, shortened: as §1
MDA-MB-231 [15] = assay: Induction of apoptosis in human MDA-MB-231 cells assessed as early apoptotic cells at 10 uM incubated for 24 hrs by AnnexinV-FITC and propidium iodide staining based flow cytometry (reference value: 4.4%); type: functional
[16] = target: T1, Dual specificity mitogen-activated protein kinase kinase; MEK1/2 (Homo sapiens); assay: Inhibition of MEK in human A549 cells assessed as reduction in ERK phosphorylation at 1 uM incubated for 2 hrs by Western blot analysis; type: cell-based; procedure, shortened: as §2
[17] = target: T1, Dual specificity mitogen-activated protein kinase kinase; MEK1/2 (Homo sapiens); assay: Inhibition of MEK in human A549 cells assessed as reduction in ERK phosphorylation incubated for 2 hrs by Western blot analysis; type: cell-based; conditions: dose 1-10 µM; procedure, shortened: as §2
HL-60 = assay: Antiproliferative activity against human HL60 cells harboring NRAS […] mutant assessed as inhibition of cell viability after 96 hrs by Celltiter-Glo assay; type: functional, cell-based; conditions: HL-60, 96 h
Vero = assay: Cytotoxicity against African green monkey Vero cells assessed as reduction in cell viability after 96 hrs by Celltiter-Glo assay; type: cell-based; conditions: Chlorocebus sabaeus; procedure, shortened: as §3
[18] = Antiproliferative activity against human A375 cells harboring BRAF V600E mutant assessed as inhibition of cell viability after 96 hrs by Celltiter-Glo assay; type: functional, cell-based, A375/R; conditions: A-375, 96 h
[19] = target: T1, Dual specificity mitogen-activated protein kinase kinase; MEK1/2 (Homo sapiens); assay: Inhibition of MEK in human A549 cells assessed as reduction in ERK phosphorylation by Western blot analysis; type: cell-based; conditions: TDE = time-dependent effect; procedure, shortened: as §2
[20] = target: T1, Dual specificity mitogen-activated protein kinase kinase; MEK1/2 (Homo sapiens); assay: Inhibition of MEK in human MDA-MB-231 cells assessed as reduction in ERK phosphorylation at 10 uM incubated for 4 hrs by Western blot analysis; type: cell-based; procedure, shortened: as §1
[21] = target: T1, Dual specificity mitogen-activated protein kinase kinase; MEK1/2 (Homo sapiens); assay: Inhibition of MEK in human A549 cells assessed as reduction in MEK phosphorylation by Western blot analysis; type: cell-based; conditions: TDE = time-dependent effect; procedure, shortened: as §2
[22] = Prodrug release in human HCT-116 cells assessed as increase in intracellular NO level at 100 uM measured after 2 hr by DAF-FM DA reagent based laser confocal scanning microscopy; conditions: hct-116, 2 h
[23] = target: T1, Dual specificity mitogen-activated protein kinase kinase; MEK1/2 (Homo sapiens); assay: Inhibition of MEK in human MDA-MB-231 cells assessed as reduction in ERK phosphorylation at 10 uM incubated for 2 hrs by Western blot analysis; type: cell-based; procedure, shortened: as §1

CNS(=O)(=O)Nc1cccc(Cc2c(C)c3ccc(OCCOc4no[n+]([O-])c4S(=O)(=O)c4ccccc4)cc3oc2=O)c1F
Activity (MDA-MB-231 [1]): 3.613% | Activity (MDA-MB-231 [2]): 5.11% | inhibition [3]: Active | Activity (MDA-MB-231 [4]): 20.2% | viability at 10 µM (MDA-MB-231 [5]): 57.2% | inhibition [6]: Dose-dependent effect | inhibition [7]: Active | viability at 1 µM (MDA-MB-231 [8]): 68% | IC50 (MDA-MB-231 [9]): 93 nM | inhibition [10]: Active | inhibition [11]: 100% | Activity (MDA-MB-231 [12]): 8.15% | IC50 (HCT-116): 670 nM | Activity (MDA-MB-231 [13]): 14.737% | IC50 (A549): 1100 nM | IC50 (L02): 2780 nM | inhibition [14]: Active | Activity (MDA-MB-231 [15]): 22.9% | inhibition [16]: Active | inhibition [17]: Dose-dependent effect | IC50 (HL-60): 530 nM | IC50 (Vero): 4340 nM | IC50 [18]: 330 nM | inhibition [19]: Tde | inhibition [20]: 100% | inhibition [21]: Tde | Drug metabolism [22]: Metabolite_Detected | inhibition [23]: Active
